ChEMBL document CHEMBL4732273, “In Silico Targeting of the Long Noncoding RNA MALAT1” (ACS Med Chem Lett, 2021)
The source made the active and inactive calls. The calls are words filed in the database; no cut-off is given here.

How the values were obtained:
[1] = Binding affinity to biotinylated-MALAT1 RNA (unknown origin) at 200 uM measured after 140 secs by Surface plasmon resonance analysis; settings: time 140.0 sec
Method in brief: (§1)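 The RNA was 3′-biotinylated by ligating pCp-biotin with T4 RNA ligase 1 after dephosphorylation, then immobilized on the SPR chip at 300 RU. Compounds were injected as 50 μL at 200 μM at a 20 μL/min flow rate, followed by 60 s of dissociation. Biotinylated tRNA was immobilized and run the same way as the negative-control surface.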

[2] = system: tRNA; experiment: Binding affinity to biotinylated-tRNA (unknown origin) at 200 uM measured after 120 secs by Surface plasmon resonance analysis; type: nucleic-acid assay; settings: time 120.0 sec; method in brief: as §1
[3] = Binding affinity to biotinylated-MALAT1 RNA (unknown origin) by Surface plasmon resonance analysis
Method in brief: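 Surface plasmon resonance on MALAT1 RNA that was 3′-biotinylated by pCp-biotin ligation with T4 RNA ligase 1 and immobilized at 300 RU. Compound was flowed at 20 μL/min with 60 s of dissociation. A biotinylated tRNA surface served as the negative control. The dissociation constant was derived from the SPR sensorgram analysis.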

SMILES | Activity [1] | Activity [2] | Kd [3] [µM]
O=C(c1cc(=O)[nH]c2cc(F)ccc12)N1CCCC(N2CCCC2)C1 (stereo unspecified) | Active | – | –
Cc1ccc(NC(=O)NCC2CCCN(C3CCN(C)CC3)C2)cc1 (stereo unspecified) | Active | Active | –
NCC1Cc2cccc(-c3cc4c(cc3C(N)=O)OCO4)c2O1 (stereo unspecified) | Active | Active | –
CN1CCC(O)(Cn2cnc3ccc(F)cc3c2=O)CC1 | Active | inactive | –
c1ccc2sc(C3CCCN(Cc4cc5n(n4)CCCNC5)C3)nc2c1 (stereo unspecified) | Active | inactive | –
NS(=O)(=O)c1ccc(CNC2CCC3(CCNCC3)CC2)cc1 | Active | inactive | 400
COc1ncccc1CN1CCN(c2ccc(C(N)=O)cc2)CC1 | Active | Active | –
CCN1CCCC1CNC(=O)CCC1CCN(Cc2cc3ccccc3s2)CC1 (stereo unspecified) | Active | Active | –
